Fibroblast inh – blocks proliferation of human lung fibroblasts; LL 47 human lung fibroblast viability, ATP luminescence; active compounds read low; viability, % at 10 µM; 85,000 tested, 1.1% active; AID 719;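 active means viability at or below 50% in the single dose screen; inactive means viability above 50%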;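 further: compound exposure lasted 72 h before the ATP readout; 100% = median luminescence of untreated cell-only wells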
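Signal: luminescent ATP detection, CellTiter-Glo; assay system: LL 47 human lung fibroblasts; input: 1,150 cells/well; incubation: overnight cell rest, 72 h compound treatment at 37 °C; measure: % viability versus median cells-only luminescence; medium: IMEM growth medium with 15% fetal bovine serum; dosing: compound addition at 0.1% DMSO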
PTEN del growth – suppresses growth of cells with PTEN deletion; HCT116 PTEN-null viability, CellTiter-Glo, 60 h; active compounds read low; 140,000 tested, 1.2% active; viability, % at 10 µM;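 active means viability at or below a set limit, 4 SD under the median of all tested compounds, cut at about 3.7% in these data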;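 further: PTEN knockout HCT116 line with beta catenin targeted HCT116 as companion control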
H69AR growth 86K – blocks growth of human H69AR lung tumor cells; H69AR lung tumor viability, ATP luminescence, 72 h; active compounds read low; viability, % at 10 µM; 85,000 tested, 6% active; AID 598;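 active means viability at or below 40%; inactive means viability above 40%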;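 further: multidrug resistant small cell line overexpressing MRP-1 efflux transporter; 100% = mean luminescence of untreated control wells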
HUVEC inhibit – blocks proliferation of human endothelial cells; HUVEC proliferation, CellTiter-Glo luminescence, 72 h; active compounds read low; viability, % at 10 µM (by protocol); 86,000 tested, 1.1% active; AID 648;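 active means viability at or below 30%; inactive means viability above 30%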;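 further: 100% = median luminescence of DMSO-only cell control wells on each plate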
bCat KO growth – beta-catenin-lacking colon tumor cell growth suppression. HCT116 beta-catenin knockout viability, CellTiter-Glo, 60 h; active compounds read low. viability, % at 10 µM. 140,000 tested, 1.5% active. AID 818;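 active means viability at or under a set limit, the compound median less 4 SD, cut at about 6% in these data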;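 further: 0% = Hyamine 1622 control at 20 µM and 100% = untreated cell control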
Numbers without * were called inactive. The entries come from a sample that favours hits as a whole.

Screening CCCCn1c(=N)n(CC(O)COc2cccc(C)c2)c2ccccc21 (configuration not stated) returned Fibroblast inh 70, PTEN del growth 1.5*, H69AR growth 86K 1.6*, HUVEC inhibit 87 and bCat KO growth 1.7*.
Screening Cc1ccc(C(O)(C(=O)NN(C(=O)c2ccccc2)c2ccccc2)c2ccc(C)cc2)cc1 returned PTEN del growth 53 and bCat KO growth 69.
Screening COc1cccc(/C=N/Nc2snc(SC)c2C#N)c1O returned Fibroblast inh 68, PTEN del growth 26, H69AR growth 86K 20*, HUVEC inhibit 61 and bCat KO growth 22.
`O=C(Cc1ccc(F)cc1)Oc1ccc(C(=S)N2CCCC2)cc1` gave PTEN del growth 101 and bCat KO growth 95.
`Cc1nn(-c2cc(N(S(C)(=O)=O)S(C)(=O)=O)c(Cl)cc2Cl)c(=O)n1C` gave PTEN del growth 97 and bCat KO growth 103.
Screening CCCCNc1c2c(nc3c(-c4ccccc4)c(C)nn13)CCC2 returned Fibroblast inh 84, PTEN del growth 87, H69AR growth 86K 27*, HUVEC inhibit 80 and bCat KO growth 85.
`COc1ccc(OCC(O)Cn2c(=N)n(CCN3CCCCC3)c3ccccc32)cc1` (configuration not stated) gave Fibroblast inh 63, PTEN del growth 26, H69AR growth 86K 95, HUVEC inhibit 40 and bCat KO growth 26.
Screening Cc1occc1-c1nnc(SCC(=O)NCc2cccs2)n1-c1ccc(F)cc1 returned Fibroblast inh 104, PTEN del growth 90, H69AR growth 86K 69, HUVEC inhibit 29* and bCat KO growth 91.
Screening COc1ccc(OC)c(C(=O)c2coc3ccc(O)cc23)c1 returned Fibroblast inh 99, PTEN del growth 106, H69AR growth 86K 24*, HUVEC inhibit 78 and bCat KO growth 98.
`COc1ccc2cc3c(N)nn(C(=O)Cc4ccccc4OC)c3nc2c1` gave Fibroblast inh 68, PTEN del growth 17, H69AR growth 86K 46, HUVEC inhibit 28* and bCat KO growth 20.
For CCc1ccccc1NC(=O)CN(C)C(=O)CSc1nc2cc(Cl)ccc2s1 the results were PTEN del growth 93 and bCat KO growth 103.
`Cc1nn(-c2ccccc2)c(/N=C/c2ccc(O)cc2)c1-c1ccccc1` gave PTEN del growth 97 and bCat KO growth 91.
`CCC(C(=O)NC1CCCC1)N(C(=O)Cn1nnc(-c2ccc(C)o2)n1)c1cnc2ccccc2c1` (configuration not stated) gave Fibroblast inh 86, PTEN del growth 62, H69AR growth 86K 5.0*, HUVEC inhibit 97 and bCat KO growth 14.
`COc1ccc2[nH]c(=O)c(CN(Cc3ccco3)Cc3nnnn3Cc3ccccc3)cc2c1` gave Fibroblast inh 93, PTEN del growth 95, HUVEC inhibit 98 and bCat KO growth 89.
For COc1ccc2c(c1)c(=O)oc1c(C)c3occ(C)c3cc12 the results were Fibroblast inh 102, H69AR growth 86K 35* and HUVEC inhibit 116.
`Cc1ccc2cc3c(NC(=O)c4ccco4)nn(C)c3nc2c1` gave Fibroblast inh 102, PTEN del growth 92, H69AR growth 86K 35*, HUVEC inhibit 75 and bCat KO growth 90.
`COc1ccc(Nc2nc(-c3cccc([N+](=O)[O-])c3)nc3ccccc23)cc1` gave PTEN del growth 12 and bCat KO growth 19.
For Cn1c(=O)nc2n(Cc3ccccc3)c3cccc(Cl)c3cc-2c1=O the results were PTEN del growth 88 and bCat KO growth 84.
Screening c1coc(CN(Cc2ccco2)c2ncnc3c2oc2ccccc23)c1 returned Fibroblast inh 84, PTEN del growth 21, H69AR growth 86K 22*, HUVEC inhibit 56 and bCat KO growth 28.
Screening Cc1cc(C)c2c(c1)-c1c(ssc1=S)C(C)(C)N2C(=O)CSc1nncn1C returned Fibroblast inh 74, PTEN del growth 63, H69AR growth 86K 13*, HUVEC inhibit 67 and bCat KO growth 64.
`COc1ccc(Nc2nc(NCc3ccco3)nc(N/N=C/c3ccc(O)cc3)n2)cc1` gave PTEN del growth 76 and bCat KO growth 70.
COc1cc2cc(CN(Cc3ccc4c(c3)OCO4)C(=O)c3ccco3)c(=O)[nH]c2cc1OC was read as Fibroblast inh 100, H69AR growth 86K 52 and HUVEC inhibit 87.
Screening COc1cccc(NC(=S)N2CCC(N(C)CC3CCCO3)CC2)c1 (configuration not stated) returned PTEN del growth 97 and bCat KO growth 88.
c1ccc(CN2CCN(C3=Nc4cccc5cccc3c45)CC2)cc1 was read as Fibroblast inh 89, PTEN del growth 13, H69AR growth 86K 35*, HUVEC inhibit 37 and bCat KO growth 14.
`CN1CCN(c2ccc(Cl)cc2NC(=O)c2ccc(S(=O)(=O)N3CCCCCC3)cc2)CC1` gave Fibroblast inh 89, PTEN del growth 79, H69AR growth 86K 2.5*, HUVEC inhibit 35 and bCat KO growth 77.
For CCOc1cc2[nH]c(=O)n(CCC(=O)N3CCN(c4ccccc4OC)CC3)c(=O)c2cc1OCC the results were Fibroblast inh 102, PTEN del growth 85, H69AR growth 86K 85, HUVEC inhibit 96 and bCat KO growth 94.
COc1ccc(Cc2ccc(OC)c(N)c2)cc1N was read as Fibroblast inh 95, PTEN del growth 101, H69AR growth 86K 29*, HUVEC inhibit 82 and bCat KO growth 84.
`C=C(C(=O)c1ccccc1)C(C)C(=C)C(=O)c1ccccc1` gave PTEN del growth 1.4* and bCat KO growth 2.4*.
`Cn1c(C(=O)NCCCN2CCOCC2)cc2c(=O)n(C)c3ccccc3c21` gave Fibroblast inh 93, PTEN del growth 71, H69AR growth 86K 106, HUVEC inhibit 88 and bCat KO growth 65.
For O=C(Nc1ccccc1F)c1ccc(OCc2ccccc2)cc1 the results were PTEN del growth 99 and bCat KO growth 97.
For CCOC(=O)c1sc(Nc2nc3ccc(OC)cc3s2)cc1C the results were PTEN del growth 71 and bCat KO growth 85.
For CCc1ccc(/C=C2\Oc3cc(OS(C)(=O)=O)ccc3C2=O)cc1 the results were PTEN del growth 69 and bCat KO growth 82.
O=C(Nc1ccc2snnc2c1)N1CCN(c2ccccc2)CC1 was read as Fibroblast inh 99, PTEN del growth 82, H69AR growth 86K 80, HUVEC inhibit 113 and bCat KO growth 73.
Screening COc1ccccc1CNC(=O)CSc1nc(N)c(C#N)c(-c2cccs2)c1C#N returned Fibroblast inh 94, PTEN del growth 85, H69AR growth 86K 57, HUVEC inhibit 87 and bCat KO growth 81.
`COC(=O)c1ccc2c(=O)n(Cc3ccco3)c(SCC(=O)Nc3ccc(C)c(Cl)c3)nc2c1` gave Fibroblast inh 12*, PTEN del growth 8, H69AR growth 86K 8.1*, HUVEC inhibit 50 and bCat KO growth 9.
For Cc1ccc(C)c2sc(NC(=O)c3nc4ccccc4s3)nc12 the results were PTEN del growth 23 and bCat KO growth 21.
COC(=O)c1cc(OC)c(OC)cc1NC(=O)c1c(-c2ccccc2Cl)noc1C was read as PTEN del growth 58, H69AR growth 86K 35*, HUVEC inhibit 89 and bCat KO growth 79.
For CCn1c(Sc2ccc(N)cc2Cl)nc2ccccc21 the results were Fibroblast inh 94, PTEN del growth 58, H69AR growth 86K 34*, HUVEC inhibit 108 and bCat KO growth 69.

Assay outcomes deposited in PubChem BioAssay by SRMLSC.
